# Experimental data from article PMC9473745 (Cell chemical biology, 2021).
# Entries after “also recorded” stand apart in the source; their conditions may differ. Like-named read-outs stand apart in the source and are kept apart here.
# Key:
# USP7 catalytic domain = USP7 catalytic domain (Homo sapiens, UniProt Q93009); assay: Ubiquitin rhodamine 110 kinetic assay, USP7 catalytic domain; type: biochemical
# Summary of the method: (§1)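 Human DUB constructs, each N-terminally 6xHis-tagged and expressed in E. coli BL21(DE3): USP7 full length (AA 1–1102), USP7 catalytic domain (AA 208–560), USP8 catalytic domain (AA 743–1110) and USP30 catalytic domain (AA 65–517). Ub-Rho110 was then added and fluorescence (ex 485/em 535 nm) read each minute over 30 min. Initial rates were normalized to no-compound wells and fitted (variable slope) for IC50; each run at least twice, SEM.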
# USP8 [1] = assay: Ub-Rho endpoint screen of spiro indolinone expansion set, USP8; type: biochemical, human; details: 8-point dose-response in triplicate
# Summary of the method: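 Enzyme and test compound were incubated 10 min; DMSO wells served as control. Ub-Rho110 was then added and the reaction run 30 min–3 h at room temperature depending on DUB. Stopped with assay buffer plus 0.2% TFA and read at ex 485/em 535 nm.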
# full-length USP7 = assay: Kinetic Ub-Rho assay, full-length USP7; type: biochemical, human; details: dose-response
# Summary of the method: as §1
# USP7 = assay: Ub-Rho endpoint screen of spiro indolinone expansion set, USP7; type: biochemical, human; details: 8-point dose-response in triplicate
# Summary of the method: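 Enzyme and acoustically dispensed test compound were incubated 1 h; DMSO-only wells served as neutral control. Ub-Rho110 was then added and the reaction run 10 min at room temperature without a quench. Fluorescence was read at ex 485/em 535 nm.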
# USP28 catalytic domain = target: T1, USP28 catalytic domain (Homo sapiens, UniProt Q96RU2); assay: Ubiquitin rhodamine 110 kinetic assay, USP28; type: biochemical; details: for potency relative to AZ1: USP28 IC50 compared with AZ1
# T1 sequence (Q96RU2 149-703): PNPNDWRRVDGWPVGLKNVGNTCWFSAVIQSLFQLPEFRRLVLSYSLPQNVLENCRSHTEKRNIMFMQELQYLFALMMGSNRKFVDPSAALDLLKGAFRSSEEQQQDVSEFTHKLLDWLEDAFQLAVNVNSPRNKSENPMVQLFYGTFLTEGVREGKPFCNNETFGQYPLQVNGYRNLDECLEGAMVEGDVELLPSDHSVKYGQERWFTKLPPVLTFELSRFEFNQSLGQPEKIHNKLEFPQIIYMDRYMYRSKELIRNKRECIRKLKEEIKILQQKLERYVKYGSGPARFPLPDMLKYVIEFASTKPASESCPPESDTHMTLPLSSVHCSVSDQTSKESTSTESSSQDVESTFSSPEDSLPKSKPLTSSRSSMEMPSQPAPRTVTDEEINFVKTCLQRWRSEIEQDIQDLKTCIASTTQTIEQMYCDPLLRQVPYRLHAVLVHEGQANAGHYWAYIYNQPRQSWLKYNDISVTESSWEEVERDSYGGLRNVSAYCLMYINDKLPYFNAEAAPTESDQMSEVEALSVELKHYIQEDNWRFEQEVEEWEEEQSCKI
# [2] = system: USP28 in HEK293T cellular lysate; assay: Competitive ABPP with western blot readout for USP28; type: binding, human; details: 1 hour pre-treatment, dose-response
# Summary of the method: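 Lysate was pre-incubated with compound or DMSO for 1 h at RT. It was then labeled with 1:1 Ub-PA/Ub-VME (2 μM final) for 30 min at RT with shaking. Samples were denatured at 95°C, run on SDS-PAGE, and immunoblotted with anti-USP28 rabbit monoclonal.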
# USP28 in HEK293T lysates = assay: Quantitative activity-based protein profiling; type: binding, human; details: HEK293T lysate, 250 μM compound, Ub-PA/Ub-VME probes
# Summary of the method: (§2)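 HEK293T cells were lysed in NP-40/glycerol/TCEP buffer with protease and phosphatase inhibitors, and lysate was diluted to 10 mg/mL. Lysate was incubated with 250 μM test compound or DMSO for 30 min at room temperature, with a selective USP7 inhibitor as positive control. Biotin-Ub-PA and biotin-Ub-VME (1 μM each) were added for 15 min. Labelled proteins were captured on streptavidin, trypsin-digested on bead and TMT-labelled. Quantified by multidimensional LC-MS using reporter-ion protein-level values.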
# USP30 catalytic domain = target: T2, USP30 catalytic domain (Homo sapiens, UniProt Q70CQ3); assay: Ubiquitin rhodamine 110 kinetic assay, USP30; type: biochemical
# T2 sequence (Q70CQ3 65-517): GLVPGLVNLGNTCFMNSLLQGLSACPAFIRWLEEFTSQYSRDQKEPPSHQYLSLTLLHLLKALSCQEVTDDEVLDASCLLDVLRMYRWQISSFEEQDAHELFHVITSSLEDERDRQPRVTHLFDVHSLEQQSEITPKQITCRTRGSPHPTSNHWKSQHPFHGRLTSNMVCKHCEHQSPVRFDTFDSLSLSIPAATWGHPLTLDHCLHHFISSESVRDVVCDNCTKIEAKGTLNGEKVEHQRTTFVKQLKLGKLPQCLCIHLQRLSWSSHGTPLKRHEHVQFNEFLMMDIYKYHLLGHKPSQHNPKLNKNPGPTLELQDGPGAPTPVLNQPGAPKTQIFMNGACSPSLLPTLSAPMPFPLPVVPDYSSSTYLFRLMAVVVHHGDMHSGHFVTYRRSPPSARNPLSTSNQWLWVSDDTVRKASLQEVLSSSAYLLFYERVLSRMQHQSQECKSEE
# Summary of the method: as §1
# [3] = system: other DUBs detected in cell lysate; assay: Quantitative activity-based protein profiling; type: binding, human; details: HEK293T lysate, 250 μM compound, Ub-PA/Ub-VME probes
# Summary of the method: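 Aliquots were treated with 250 μM compound or DMSO for 30 min at RT, then processed to peptides. Peptides were TFA-acidified, C18-desalted, and TMT-labeled for 1 h at RT. Peptides were mapped to unique genes, and reporter ions were aggregated into protein-level values.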
# [4] = system: native USP25 in HEK293T lysates; assay: Quantitative activity-based protein profiling; type: binding, human; details: HEK293T lysate, 250 μM compound, Ub-PA/Ub-VME probes
# Summary of the method: as §2
# USP8 catalytic domain = target: T3, USP8 catalytic domain (Homo sapiens, UniProt P40818); assay: Ubiquitin rhodamine 110 kinetic assay, USP8; type: biochemical; details: kinetic Ub-Rho assay
# T3 sequence (P40818 743-1110): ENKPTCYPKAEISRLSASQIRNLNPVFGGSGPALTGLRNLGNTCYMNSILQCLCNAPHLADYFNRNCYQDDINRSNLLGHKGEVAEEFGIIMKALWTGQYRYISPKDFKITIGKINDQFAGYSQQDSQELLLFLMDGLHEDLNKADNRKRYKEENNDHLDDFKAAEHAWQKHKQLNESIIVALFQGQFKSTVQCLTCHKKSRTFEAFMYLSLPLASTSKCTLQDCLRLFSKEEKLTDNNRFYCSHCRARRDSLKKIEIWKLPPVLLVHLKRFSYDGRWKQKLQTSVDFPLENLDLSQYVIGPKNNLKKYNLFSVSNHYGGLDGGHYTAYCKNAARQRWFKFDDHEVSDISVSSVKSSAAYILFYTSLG
# Summary of the method: as §1
# USP10 = assay: Ubiquitin-AMC kinetic assay, USP10; type: biochemical, human; details: dose-response
# Summary of the method: (§3)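 Same kinetic protocol as the Ub-Rho110 assay, with Ub-AMC as substrate. His-tagged catalytic domains were used: USP8 (AA 743–1110) and USP10 (AA 376–798). Read at ex 345/em 445 nm each minute over 30 min. IC50 came from initial rates normalized to no-compound wells and was compared with the Ub-Rho110 value.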
# USP8 [5] = assay: Ubiquitin-AMC kinetic assay, USP8; type: biochemical, human; details: dose-response
# Summary of the method: as §3
# USP10 catalytic domain = USP10 catalytic domain (Homo sapiens, UniProt Q14694); assay: Ubiquitin rhodamine 110 kinetic assay, USP10; type: biochemical; details: read-out: IC50 ± SEM, kinetic Ub-Rho assay, 12-point dose-response, mean ± SEM (n)
# Summary of the method: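 Enzyme was the human USP10 catalytic domain (aa 376–798), N-6xHis, E. coli-expressed, purified by Ni-NTA and Superdex 200. Fluorescence (ex 485/em 535 nm) was read every minute for 30 min. Initial rates were normalized to no-compound control and fitted with a variable-slope model; runs ≥2, SEM.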
# [6] = IC50 ± SEM, USP28, catalytic domain of the human protein, kinetic Ub-Rho assay, mean ± SEM (n)
# USP7 catalytic domain, sequence (Q93009 208-560): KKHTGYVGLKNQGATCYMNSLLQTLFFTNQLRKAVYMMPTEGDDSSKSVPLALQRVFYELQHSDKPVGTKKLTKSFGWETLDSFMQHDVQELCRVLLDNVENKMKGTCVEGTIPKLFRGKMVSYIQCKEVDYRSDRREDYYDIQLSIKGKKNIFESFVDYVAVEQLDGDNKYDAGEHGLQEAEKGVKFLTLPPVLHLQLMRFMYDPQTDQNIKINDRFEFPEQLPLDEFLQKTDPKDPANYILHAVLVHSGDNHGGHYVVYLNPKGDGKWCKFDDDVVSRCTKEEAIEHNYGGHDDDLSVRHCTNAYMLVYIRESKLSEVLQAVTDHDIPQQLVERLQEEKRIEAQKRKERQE
# USP10 catalytic domain, sequence (Q14694 376-798): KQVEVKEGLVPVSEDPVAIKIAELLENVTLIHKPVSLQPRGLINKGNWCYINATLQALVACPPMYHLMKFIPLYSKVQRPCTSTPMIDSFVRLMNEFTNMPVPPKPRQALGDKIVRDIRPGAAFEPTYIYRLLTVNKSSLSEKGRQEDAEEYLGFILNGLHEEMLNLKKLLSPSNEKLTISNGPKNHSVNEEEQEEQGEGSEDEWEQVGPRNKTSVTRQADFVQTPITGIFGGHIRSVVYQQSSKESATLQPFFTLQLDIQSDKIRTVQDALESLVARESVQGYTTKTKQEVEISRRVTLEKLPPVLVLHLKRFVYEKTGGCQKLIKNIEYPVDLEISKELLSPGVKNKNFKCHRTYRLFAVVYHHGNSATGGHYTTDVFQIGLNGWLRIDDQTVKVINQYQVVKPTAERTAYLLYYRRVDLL
structure (smiles),measurement,setting,value
"Cc1nn(-c2ccccc2)c2c1C1(C(=O)Nc3ccccc31)N1C(=N2)Sc2ccccc21 (centres unmarked) [AV-9606–27, 3-methyl-1-phenyl-1H-spiro[benzo[4,5]thiazolo[3,2-a]pyrazolo[3,4-d]pyrimidine-4,3’-indolin]-2’-one]",IC50,"USP7 catalytic domain; read-out: IC50 ± SEM, USP7, kinetic Ub-Rho assay, 12-point dose-response, mean ± SEM (n)",4680 ± 1050 nM
"CC(C)c1[nH]nc2c1C1(C(=O)Nc3ccccc31)C(C#N)=C(N)O2 (centres unmarked) [AV-9606–41, 6’-amino-3’-isopropyl-2-oxo-2’H-spiro[indoline-3,4’-pyrano[2,3-c]pyrazole]-5’-carbonitrile]",activity against USP8 in expansion set screen,USP8 [1],inactive against USP8
same,IC50,USP7 catalytic domain,3830 ± 1600 nM
same,inhibition of full-length USP7,full-length USP7,no inhibition of full-length protein; also recorded: no activity against a full-length protein
same,activity against USP7 in expansion set screen,USP7,active against USP7
"O=C1c2ccccc2NC2(C(=O)Nc3ccc(Br)cc32)N1c1ccccc1 (centres unmarked) [AV-9606–99, 5-bromo-3’-phenyl-1’H-spiro[indoline-3,2’-quinazoline]-2,4’(3’H)-dione]",IC50,USP28 catalytic domain; [6],4330 ± 1080 nM
"Cc1ccc(S(=O)(=O)N(C)C)cc1NC(=O)Cc1ccc(Cl)c(Cl)c1 [AV-9606–129, 2-(3,4-dichlorophenyl)-N-(5-(N,N-dimethylsulfamoyl)-2-methylphenyl)acetamide]",IC50,USP28 catalytic domain; [6],402 ± 197 nM
"O=c1ccc(-c2noc(Cc3ccc(Cl)c(Cl)c3)n2)c[nH]1 [AV-9606–180, 5-(5-(3,4-dichlorobenzyl)-1,2,4-oxadiazol-3-yl)pyridin-2(1H)-one]",IC50,"USP28 catalytic domain; IC50, USP28",≤ 100 nM
same,potency relative to AZ1,USP28 catalytic domain,approximately 10 fold
same,blockage of USP28 labeling by covalent probe (western blot),[2],good dose-dependent inhibition and prevention of probe labeling
same,blockage of probe labeling of USP28,USP28 in HEK293T lysates,strong inhibition of USP28
"CC(C)NS(=O)(=O)c1cccc2c(NC(=O)[C@H](Cc3ccccc3)NC(=O)c3ccccc3)cccc12 [AV-11324–5, (S)-N-(1-((5-(N-isopropylsulfamoyl)naphthalen-1-yl)amino)-1-oxo-3-phenylpropan-2-yl)benzamide]",IC50,USP30 catalytic domain,275 ± 70 nM
"O=c1ccc(-c2noc(Cc3cccc(Cl)c3)n2)c[nH]1 [AV-11324–75, 5-(5-(3-chlorobenzyl)-1,2,4-oxadiazol-3-yl)pyridin-2(1H)-one]",IC50,USP28 catalytic domain; [6],176 ± 73 nM
same,blockage of USP28 labeling by covalent probe (western blot),[2],good dose-dependent inhibition and prevention of probe labeling
OCCNCc1cc(Br)ccc1OCc1ccc(F)c(C(F)(F)F)c1 [AZ1],activity toward other DUBs detected,[3],did not exhibit activity toward any other DUBs
same,blockage of probe labeling of USP25,[4],strongly blocked labeling of USP25
same,blockage of probe labeling of USP28,USP28 in HEK293T lysates,little impact on USP28
COc1ccc(C(=O)COC(=O)c2ccccc2NS(=O)(=O)c2ccc(O)c([N+](=O)[O-])c2)cc1 [Compound Z56965384],inhibition of off-target DUB USP8,USP8 catalytic domain,confirmed inhibition
same,increase in IC50 value with Ubiquitin-AMC versus Ub-Rho,USP10,3–10 fold
same,increase in IC50 value with Ubiquitin-AMC versus Ub-Rho,USP8 [5],3–10 fold
same,IC50,USP10 catalytic domain,26600 ± 4690 nM
"CCCc1nc2sc3c(NCCc4ccc(OC)c(OC)c4)ncnc3c2c2c1CCC2 [bin-01–07-07, N-(3,4-dimethoxyphenethyl)-4-propyl-2,3-dihydro-1H-cyclopenta[4’,5’]pyrido[3’,2’:4,5]thieno[3,2-d]pyrimidin-7-amine]",IC50,"USP28 catalytic domain; IC50, USP28",≤ 100 nM
same,IC50,USP28 catalytic domain; [6],46 ± 17 nM
same,potency relative to AZ1,USP28 catalytic domain,approximately 10 fold
same,blockage of USP28 labeling by covalent probe (western blot),[2],good dose-dependent inhibition and prevention of probe labeling
same,blockage of probe labeling of USP28,USP28 in HEK293T lysates,strong inhibition of USP28
